{"source": "ChEMBL document CHEMBL1250433", "about": "“Synthesis of 5-arylidene-2-amino-4-azolones and evaluation of their anticancer activity” (2010)", "assay_type_in_all_cases": "functional", "key": {"SK-MEL-5": {"system": "SK-MEL-5", "experiment": "Cytotoxicity against human SK-MEL-5 cells", "how_it_was_run": "(§1)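 Tested in the US National Cancer Institute 60 human tumour cell line screen. Dose-response parameters were calculated per cell line: GI50 (molar concentration giving 50% net growth inhibition), TGI (molar concentration giving total growth inhibition) and LC50 (molar concentration giving 50% net cell kill).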"}, "PC-3": {"system": "PC-3", "experiment": "Cytotoxicity against human PC3 cells", "settings": "for TGI: read-out: pTGI (converted)", "how_it_was_run": "as §1"}, "HL-60(TB)": {"system": "HL-60(TB)", "experiment": "Cytotoxicity against human HL-60(TB) cells", "how_it_was_run": "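Tested in the National Cancer Institute 60 human tumour cell line in vitro screen, which includes leukaemia lines. From the dose–response data, GI50 is the molar concentration giving 50% inhibition of net cell growth, TGI is total growth inhibition, and LC50 is 50% net cell kill. Values are expressed as Log GI50.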"}, "MOLT-4": {"system": "MOLT-4", "experiment": "Cytotoxicity against human MOLT4 cells", "how_it_was_run": "as §1"}, "CCRF-CEM": {"system": "CCRF-CEM", "experiment": "Cytotoxicity against human CCRF-CEM cells", "how_it_was_run": "as §1"}, "MDA-MB-435": {"system": "MDA-MB-435", "experiment": "Cytotoxicity against human MDA-MB-435 cells", "how_it_was_run": "as §1"}, "K562": {"system": "K562", "experiment": "Cytotoxicity against human K562 cells", "how_it_was_run": "as §1"}}, "data": [{"smiles": "CN(C1=NC(=O)/C(=C/C(Cl)=C\\c2ccc([N+](=O)[O-])cc2)S1)c1ccc(O)cc1", "values": [{"measurement": "GI50", "setting": "SK-MEL-5", "result": "< 0.01", "unit": "µM"}, {"measurement": "TGI", "setting": "SK-MEL-5; read-out: pTGI", "result": "< 0.01", "unit": "µM"}]}, {"smiles": "O=C1N=C(Nc2ccc(Cl)cc2)N/C1=C\\c1ccc(Cl)cc1", "values": [{"measurement": "GI50", "setting": "PC-3", "result": 0.38, "unit": "µM"}, {"measurement": "TGI", "setting": "PC-3", "result": 4.37, "unit": "µM"}]}, {"smiles": "O=C1N=C(Nc2ccccc2Cl)N/C1=C\\c1ccc(Cl)cc1Cl", "values": [{"measurement": "GI50", "setting": "HL-60(TB)", "result": 0.123, "unit": "µM"}, {"measurement": "TGI", "setting": "HL-60(TB); read-out: pTGI (converted)", "result": 1.82, "unit": "µM"}]}, {"smiles": "O=C1N=C(Nc2cccc(Cl)c2)N/C1=C\\c1cccc(F)c1", "values": [{"measurement": "GI50", "setting": "MOLT-4", "result": 1.05, "unit": "µM"}]}, {"smiles": "COc1ccc(CNC2=NC(=O)/C(=C/c3ccccc3Cl)N2)cc1", "values": [{"measurement": "GI50", "setting": "PC-3", "result": 0.0912, "unit": "µM"}, {"measurement": "TGI", "setting": "PC-3", "result": 27.5, "unit": "µM"}]}, {"smiles": "O=C1N=C(NCc2ccc(Cl)cc2)N/C1=C\\c1c(Cl)cccc1Cl", "values": [{"measurement": "GI50", "setting": "CCRF-CEM", "result": 1.07, "unit": "µM"}, {"measurement": "TGI", "setting": "CCRF-CEM; read-out: pTGI (converted)", "result": 29.5, "unit": "µM"}]}, {"smiles": "COc1ccc(/C=C2\\SC(Nc3ccc(O)cc3)=NC2=O)cc1OC", "values": [{"measurement": "GI50", "setting": "MDA-MB-435", "result": 0.407, "unit": "µM"}, {"measurement": "TGI", "setting": "MDA-MB-435; read-out: pTGI (converted)", "result": 2.04, "unit": "µM"}, {"measurement": "GI50", "setting": "K562", "result": 0.398, "unit": "µM"}, {"measurement": "TGI", "setting": "K562; read-out: pTGI (converted)", "result": 6.76, "unit": "µM"}]}]}
